Source: ChEMBL document CHEMBL4680257, “Discovery of novel NF-кB inhibitor based on scaffold hopping: 1,4,5,6,7,8-hexahydropyrido[4,3-d]pyrimidine” (Eur J Med Chem, 2020)

What was measured:
[1] = test system: L02; experiment: Cytotoxicity against human L02 cells assessed as reduction in cell viability incubated for 24 hrs by MTT assay; format: cell-based; conditions: L02, 24 h
How it was run: (§1)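 Cells kept at 37 °C in 5% CO₂. HepG2 grown in DMEM with 10% serum; HHL-5, LO2 and SMMC-7721 in 1640 medium with 10% serum. Seeded, grown 24 h, then exposed 24 h to 10, 5, 2.5, 1.25, 0.625 and 0.3125 µg/mL. MTT (5 mg/mL) added for 4 h at 37 °C; formazan dissolved in DMSO, OD read at 570 nm. IC50 averaged from three replicates.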

[2] = test system: SMMC-7721; experiment: Cytotoxicity against human SMMC-7721 cells assessed as reduction in cell viability incubated for 24 hrs by MTT assay; format: functional, cell-based; conditions: SMMC-7721, 24 h; how it was run: as §1
[3] = test system: HepG2; experiment: Cytotoxicity against human HepG2 cells assessed as reduction in cell viability incubated for 24 hrs by MTT assay; format: functional, cell-based; conditions: HepG2, 24 h; how it was run: as §1
[4] = Cytotoxicity against human HHL-5 cells assessed as reduction in cell viability incubated for 24 hrs by MTT assay; format: cell-based; conditions: HHL-5, 24 h; how it was run: as §1
[5] = test system: RAW264.7; experiment: Antiinflammatory activity against mouse RAW264.7 cells assessed as LPS-induced TNF-alpha at 5 uM pretreated for 2 hrs followed by LPS stimulation and measured after 22 hrs by ELISA (reference value: 0 %); format: functional; conditions: time 24 hrs
[6] = test system: RAW264.7; experiment: Antiinflammatory activity against mouse RAW264.7 cells assessed as LPS-induced IL-6 at 5 uM pretreated for 2 hrs followed by LPS stimulation and measured after 22 hrs by ELISA relative to control (reference value: 0 %); format: functional; conditions: time 24 hrs
[7] = test system: RAW264.7; experiment: Cytotoxicity against mouse RAW264.7 cells assessed as reduction in cell viability at 5 uM incubated for 24 hrs by MTT assay; format: cell-based; conditions: raw264.7, 24 h

Row | Compound | IC50 [1] [µM] | IC50 [2] [µM] | IC50 [3] [µM] | IC50 [4] [µM] | inhibition at 5 µM [5] [%] | inhibition at 5 µM [6] [%] | Activity [7]
1 | Cc1ccc(S(=O)(=O)N2CC3=C(NC(N)=NC3c3ccccc3F)/C(=C/c3ccccc3F)C2)cc1.Cl (stereo not given) | 11.5 | 7.3 | 13.1 | 9.6 | 44 | 56.8 | Non-Toxic
2 | Cl.NC1=NC(c2ccc(F)cc2)C2=C(N1)/C(=C/c1ccc(F)cc1)CN(S(=O)(=O)c1ccc(F)cc1)C2 (stereo not given) | 13.3 | 17.1 | 4.1 | 11.1 | 72.3 | 71.4 | Non-Toxic
3 | Cl.NC1=NC(c2ccc(F)cc2)C2=C(N1)/C(=C/c1ccc(F)cc1)CN(S(=O)(=O)c1ccccc1)C2 (stereo not given) | 9.9 | 8 | 9.5 | 11.5 | 33.5 | 39.8 | Non-Toxic
4 | CC(=O)Nc1ccc(S(=O)(=O)N2CC3=C(NC(N)=NC3c3ccccc3F)/C(=C/c3ccccc3F)C2)cc1.Cl (stereo not given) | 11.2 | 8.6 | 11.8 | 22.1 | 67.6 | 61.6 | Non-Toxic
5 | Cl.NC1=NC(c2ccccc2F)C2=C(N1)/C(=C/c1ccccc1F)CN(S(=O)(=O)c1ccc(Br)cc1)C2 (stereo not given) | 19.5 | 9.7 | 10.4 | 12.5 | 74.4 | 79.6 | Non-Toxic
6 | CC(=O)Nc1ccc(S(=O)(=O)N2C/C(=C\c3ccc(F)cc3)C(=O)/C(=C/c3ccc(F)cc3)C2)cc1 | 19.4 | 9.8 | 7.4 | 15 | – | – | Non-Toxic
7 | O=C1/C(=C/c2ccccc2F)CN(S(=O)(=O)c2ccc([N+](=O)[O-])cc2)C/C1=C\c1ccccc1F | 15.5 | 6.2 | 16.5 | 6.6 | – | – | Non-Toxic
8 | O=C1/C(=C/c2cccc(F)c2)CN(S(=O)(=O)c2ccc([N+](=O)[O-])cc2)C/C1=C\c1cccc(F)c1 | 10.7 | 15.3 | 8.1 | 14.5 | – | – | Non-Toxic
9 | O=C1/C(=C/c2ccc(F)cc2)CN(S(=O)(=O)c2ccc(C(F)(F)F)cc2)C/C1=C\c1ccc(F)cc1 | 13.5 | 4.4 | 3.2 | 16.1 | – | – | Non-Toxic
10 | O=C1/C(=C/c2ccc(F)cc2)CN(S(=O)(=O)c2ccc([N+](=O)[O-])cc2)C/C1=C\c1ccc(F)cc1 | 16.2 | 5 | 5.4 | 7.8 | – | – | Non-Toxic
11 | O=C1/C(=C/c2ccccc2F)CN(S(=O)(=O)c2ccc(C(F)(F)F)cc2)C/C1=C\c1ccccc1F | 16.2 | 5.2 | 4.9 | 15.3 | – | – | Non-Toxic
12 | Cc1ccc(S(=O)(=O)N2C/C(=C\c3ccccc3F)C(=O)/C(=C/c3ccccc3F)C2)cc1 | 16.7 | 4.1 | 14.2 | 7.9 | – | – | Non-Toxic
13 | N#Cc1ccc(S(=O)(=O)N2C/C(=C\c3cccc(F)c3)C(=O)/C(=C/c3cccc(F)c3)C2)cc1 | 15.5 | 4.5 | 2.6 | 7.5 | – | – | Non-Toxic
14 | O=C1/C(=C/c2ccccc2F)CN(S(=O)(=O)c2ccc(Cl)cc2)C/C1=C\c1ccccc1F | 14.1 | 4.5 | 10.9 | 9.6 | – | – | Non-Toxic
15 | Cc1ccc(S(=O)(=O)N2C/C(=C\c3cccc(F)c3)C(=O)/C(=C/c3cccc(F)c3)C2)cc1 | 15.7 | 18.1 | 3.5 | 11.2 | – | – | Non-Toxic
